Experiment [1] has as its system Moloney murine sarcoma virus. Put plainly: Compound was tested for anti-retroviral activity against moloney murine sarcoma virus (MSV) in murine C3H/3T3 embryo fibroblast cell culture. The format is functional, organism-based. In a few lines: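 C3H/3T3 fibroblasts were seeded at 5 × 10⁵ cells/mL. After 24 h they were infected with 80 focus-forming units of MSV for 90-120 min at 37 °C; the virus came from tumours induced by intramuscular inoculation of 3-day-old NMRI mice. The medium was then replaced with fresh medium containing various compound concentrations. Transformation was scored microscopically after 6 days.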

The subject of experiment [2] is Human immunodeficiency virus 1. Kind of experiment: Inhibition of human immunodeficiency virus-1 (HIV-1) induced cytopathicity in CEM cells. As to conditions: Human immunodeficiency virus 1, CCRF-CEM. The format is functional, organism-based. In a few lines: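 CEM cells (~3 × 10⁵ cells/mL) were infected with HIV-1(IIIB) at 100 CCID50 per µL. Infected cells were plated with compound dilutions and incubated 4 days at 37 °C. Giant cell formation was then examined microscopically.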

Experiment [3] relates to Human immunodeficiency virus 2. Kind of experiment: Inhibition of human immunodeficiency virus-2 (HIV-2) induced cytopathicity in CEM cells. It is filed as functional, organism-based. The conditions noted are these: Human immunodeficiency virus 2, CCRF-CEM. A general note: Cytopathic effects are the visible damage that an infection or toxin causes in cultured cells.
Experiment [4] in a line: Antiviral activity against herpes simplex virus-1 KOS in E6SM cell culture. It is filed as functional, cell-based. As to conditions: Human alphaherpesvirus 1, E6SM. In a few lines:
(§1)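 Confluent cell monolayers in microtiter trays were inoculated with 100 CCID50 of virus. After 1 h adsorption the residual virus was removed. Cells were then incubated with serial compound concentrations (400, 200, 100, ... µg/mL). Cytopathicity was scored once it was complete in untreated infected controls. The value is the 50% inhibitory concentration, or the concentration reducing plaque formation by 50%, in µg/mL.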

The subject of experiment [5] is Human alphaherpesvirus 1. Put plainly: Antiviral activity against thymidine kinase deficient herpes simplex virus-1 HSV-1 TK- B2006 strain in E6SM cell culture. The format is functional, organism-based. The conditions noted are these: Human alphaherpesvirus 1, E6SM. The procedure, abridged: as §1
Experiment [6] in a line: Antiviral activity against thymidine kinase deficient herpes simplex virus-1 HSV-1 TK- VMW-1837 strain in E6SM cell culture. It is filed as functional, cell-based. The conditions noted are these: Human alphaherpesvirus 1, E6SM. In a few lines:
as §1

Experiment [7] relates to Vaccinia virus. Kind of experiment: Antiviral activity against vaccinia virus (VV) in E6SM cell culture. It is filed as functional, organism-based. As to conditions: Orthopoxvirus vaccinia.
Experiment [8] deals with Human alphaherpesvirus 3. Put plainly: Antiviral activity in TK+ varicella zoster virus (VZV) YS strain in HEL cell culture. As to conditions: Human alphaherpesvirus 3, HEL. The format is functional, organism-based.
In experiment [9] the test system is Human betaherpesvirus 5. Kind of experiment: Antiviral activity against cytomegalovirus (CMV) AD169 strain in HEL cell culture. It is filed as functional, organism-based. As to conditions: Human betaherpesvirus 5, HEL. The procedure, abridged:
as §1

For experiment [10], the system named is Cytomegalovirus. Kind of experiment: Antiviral activity against cytomegalovirus (CMV) Davis strain in HEL cell culture. The conditions noted are these: Human betaherpesvirus 5, HEL. The format is functional, organism-based. In a few lines: as §1
In experiment [11] the test system is Human alphaherpesvirus 3. Kind of experiment: Antiviral activity in TK+ varicella zoster virus (VZV) 07/1 strain in HEL cell culture. It is filed as functional, organism-based. The conditions noted are these: Human alphaherpesvirus 3, HEL.
Experiment [12] relates to Human alphaherpesvirus 3. Put plainly: Antiviral activity in TK+ varicella zoster virus (VZV) OKA strain in HEL cell culture. The format is functional, organism-based. As to conditions: Human alphaherpesvirus 3, HEL.
Experiment [13] has as its system Human alphaherpesvirus 2. Put plainly: Antiviral activity in herpes simple virus-2 (HSV-2) Lyons strain in E6SM cell culture. As to conditions: Human alphaherpesvirus 2, E6SM. It is filed as functional, organism-based. In a few lines:
as §1

Experiment [14] concerns Human immunodeficiency virus 1. Put plainly: Inhibition of human immunodeficiency virus-1 (HIV-1) induced cytopathicity in human MT-4 cells. The format is functional, organism-based. The conditions noted are these: Human immunodeficiency virus 1, MT4. In a few lines:
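MT-4 cells (~4 × 10⁵ cells/mL) were infected with HIV-1(IIIB) at 100 CCID50 per µL. Infected cells were seeded into wells containing compound dilutions and incubated 5 days at 37 °C. Viable cells were then counted by trypan blue exclusion in a blood cell counting chamber.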

This passage reports IC50 results from ChEMBL document CHEMBL1129435, “Acyclic nucleotide analogs derived from 8-azapurines: synthesis and antiviral activity” (J Med Chem, 1996).

≈ marks a conversion by molar mass, not a printed value.

On to `Nc1nc(N)c2nnn(C[C@@H](CF)OCP(=O)(O)O)c2n1`, for which the IC50 in [1] was 14.9 µg/mL (≈ 46.4 µM); in experiment [2], 50 µg/mL (≈ 156 µM); in [3], 50 µg/mL (≈ 156 µM); in experiment [4] it was over 400 µg/mL; in experiment [5], over 400 µg/mL; in experiment [6], over 400 µg/mL. Also, the IC50 in [7] was over 400 µg/mL; in experiment [8], over 50 µg/mL; in experiment [9], over 50 µg/mL; in experiment [10], over 50 µg/mL; in [11], over 50 µg/mL; in [12] it was over 50 µg/mL.
In the case of `Nc1ncnc2nn(C[C@H](O)CO)nc12`, the IC50 in experiment [1] is over 100 µg/mL; in [2], over 100 µg/mL; in experiment [3] it was over 100 µg/mL; in experiment [4], over 200 µg/mL; in experiment [9], over 100 µg/mL; in experiment [12], over 40 µg/mL.
`Nc1nc(N)c2nn(C[C@@H](CF)OCP(=O)(O)O)nc2n1`: the IC50 in experiment [1] was over 200 µg/mL; in experiment [2], over 100 µg/mL; in [3] it was over 100 µg/mL; in experiment [4], over 400 µg/mL; in experiment [5], over 400 µg/mL; in experiment [6], over 400 µg/mL. Also, the IC50 in [7] is over 400 µg/mL; in [8] it was over 50 µg/mL; in [9], over 50 µg/mL; in experiment [10] it was over 50 µg/mL; in experiment [11], over 50 µg/mL; in experiment [12] it was over 50 µg/mL.
`Nc1ncnc2c1nnn2C[C@H](O)CO`: the IC50 in experiment [1] was over 100 µg/mL; in experiment [2] it was over 100 µg/mL; in [3], over 100 µg/mL; in [4], over 200 µg/mL; in experiment [8], over 40 µg/mL; in [9], over 100 µg/mL. Besides, the IC50 in experiment [11] and in [12] was over 40 µg/mL throughout.
Take `Nc1ncnc2c1nnn2C[C@@H](CF)OCP(=O)(O)O`: the IC50 was over 200 µg/mL in experiment [1]; over 100 µg/mL in experiment [2]; over 100 µg/mL in experiment [3]; over 400 µg/mL in experiment [4]; over 400 µg/mL in experiment [5]; over 400 µg/mL in experiment [6]. The IC50 in experiment [7] was over 400 µg/mL; in experiment [13], over 400 µg/mL; in experiment [8] it was over 40 µg/mL; in experiment [9], over 40 µg/mL; in experiment [10] it was over 40 µg/mL; in [11] it was over 40 µg/mL. The IC50 in experiment [12] was over 40 µg/mL.
For `Nc1ncnc2nn(C[C@@H](CF)OCP(=O)(O)O)nc12`, the IC50 is 13.1 µg/mL (≈ 42.8 µM) in experiment [1]; over 40 µg/mL in [4]; over 40 µg/mL in [5]; over 40 µg/mL in [7]; over 10 µg/mL in experiment [8]; over 400 µg/mL in [9]. The IC50 was over 400 µg/mL in experiment [10], over 10 µg/mL in experiment [11], over 10 µg/mL in experiment [12] and 15 µg/mL (≈ 49 µM) in [14].
With `Nc1nc(N)c2nnn(C[C@H](O)CO)c2n1`, the IC50 in experiment [1] was over 40 µg/mL; in [2] it was over 100 µg/mL; in [3], over 100 µg/mL; in experiment [4], over 100 µg/mL; in experiment [8], over 50 µg/mL; in experiment [9], over 50 µg/mL. The IC50 in [11] and in experiment [12] was over 50 µg/mL throughout.
With `CC(C)OP(=O)(CO[C@H](CO)Cn1nc2ncnc(N)c2n1)OC(C)C`, the IC50 was over 400 µg/mL in experiment [4]; over 400 µg/mL in experiment [5]; over 400 µg/mL in experiment [6]; over 400 µg/mL in experiment [7]; over 400 µg/mL in [13]; over 50 µg/mL in experiment [8]. For the same compound, the IC50 in experiment [9], in experiment [10] and in experiment [12] was over 50 µg/mL throughout.
Take `Nc1nc2c(ncn2COCCO)c(=O)[nH]1` [ACYCLOVIR]: the IC50 in [4] was found to be 0.015 µg/mL (≈ 0.0666 µM); in experiment [9] it was 13 µg/mL (≈ 57.7 µM).
Take `Cc1cn([C@H]2C[C@H](N=[N+]=[N-])[C@@H](CO)O2)c(=O)[nH]c1=O` [ZIDOVUDINE]: the IC50 in experiment [1] was 0.02 µg/mL (≈ 0.0748 µM); in experiment [2], 0.005 µg/mL (≈ 0.0187 µM); in experiment [3], 0.008 µg/mL (≈ 0.0299 µM).

The term IC50 denotes the midpoint of a concentration-inhibition curve.
